# Efflux pump inh = blocks antifungal efflux pumps in multiplex yeast assay; S. cerevisiae Candida pump triplex, Nile Red efflux; inhibition, % at 10 µM; hit rate 0.44% among 330,000;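 active means plate passing quality check with inhibition over a set limit, or well fluorescence over plate mean plus 4 SD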;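 further: Nile Red retained in pooled yeast measured as flow cytometry median fluorescence; 0% = buffer negative control and 100% = Enniatin B positive control; higher means more Nile Red kept so more efflux inhibition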
# ABCG2 inh = inhibitors of human ABCG2 transporter, ABCB1 counter-screen; Q9UNQ0; IgMXP3 cells, JC-1 efflux, flow cytometry; inhibition, % at 6.6 µM; hit rate 0.1% among 190,000; AID 1325;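 active means inhibition above 80%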;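 further: 0% = DMSO and 100% = nicardipine control wells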
# Target sequence (Q9UNQ0 whole entry, looked up): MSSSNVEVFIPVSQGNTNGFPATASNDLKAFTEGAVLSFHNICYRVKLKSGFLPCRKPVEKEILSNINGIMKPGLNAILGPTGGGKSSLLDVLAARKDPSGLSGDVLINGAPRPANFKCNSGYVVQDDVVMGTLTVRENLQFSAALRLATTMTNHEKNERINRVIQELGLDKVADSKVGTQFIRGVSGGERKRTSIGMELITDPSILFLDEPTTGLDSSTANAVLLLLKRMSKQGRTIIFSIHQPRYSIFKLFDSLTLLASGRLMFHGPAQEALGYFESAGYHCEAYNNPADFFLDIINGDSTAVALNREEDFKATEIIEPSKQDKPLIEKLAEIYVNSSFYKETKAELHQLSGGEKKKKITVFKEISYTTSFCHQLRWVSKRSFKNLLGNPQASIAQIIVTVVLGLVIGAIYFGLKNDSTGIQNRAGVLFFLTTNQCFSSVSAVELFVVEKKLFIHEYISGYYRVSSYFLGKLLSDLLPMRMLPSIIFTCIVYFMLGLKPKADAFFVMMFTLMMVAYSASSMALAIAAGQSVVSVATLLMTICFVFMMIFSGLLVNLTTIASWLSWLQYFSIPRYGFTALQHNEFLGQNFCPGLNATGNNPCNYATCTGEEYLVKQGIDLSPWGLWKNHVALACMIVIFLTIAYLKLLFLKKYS
#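 Read-out basis: Efflux inhibition in percent versus controls | Test system: ABCG2 IgMXP3 and barcoded ABCB1 CCRF-Adr cell mix | Quantity: 3 million cells/mL in well | Schedule: 10 min at 25 °C | Control set: Nicardipine as high control, DMSO as low control | Reagent: JC-1 as fluorescent efflux pump substrate | Signal: Flow cytometry of retained JC-1 fluorescence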
# MEKK2mut PB1 HTS = signal of MEK5 binding to mutant human MEKK2 PB1 domain. bead flow cytometry, Alexa488-MEK5 binding to MEKK2 mutant. percent response, % at 10 µM. hit rate 0.35% among 290,000. AID 1530; in the data active means percent response above about 24%, passing the limit was not always enough
# ABCB1 inh = inhibitors of human ABCB1 transporter, ABCG2 counter-screen | P08183 | CCRF-Adr cells, JC-1 efflux, flow cytometry | inhibition, % at 6.6 µM | hit rate 0.067% among 190,000 | AID 1326; in the data active means inhibition above about 40%;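 further: 0% = vehicle and 100% = reference inhibitor; higher value means more JC-1 retained so stronger ABCB1 efflux block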
# MEKK2 WT-MEK5 = raises or lowers MEK5 binding to wildtype human MEKK2 PB1 domain; AID 1531; bead flow cytometry, Alexa488-MEK5 binding to MEKK2 WT; actives lie on both sides; Q9Y2U5; hit rate 1.1% among 290,000; binding response (% of control), % at 10 µM; in the data active means binding response below about 67% or above about 130%
# MEKK3 PB1 HTS = MEKK3-MEK5 PB1 interaction, increase or decrease; Q99759; bead-based flow cytometry, Alexa488-MEK5 binding to MEKK3; actives lie on both sides; 0 = blocked by unlabeled MEK5, 100 = vehicle; binding response (% of control), % at 10 µM; hit rate 1.4% among 290,000; AID 1529;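 active means binding response more than 3 SD above or below the average of its plate-row segment, actives on both sides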;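 further: Alexa488 bead fluorescence after subtracting the streptavidin-only scavenger bead signal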
# MEKK2wt confirm = raises or lowers MEK5 binding to wildtype human MEKK2, retest; shares compounds with MEKK3 PB1 HTS; bead flow cytometry, Alexa488-MEK5 binding to MEKK2 WT; actives lie on both sides; binding response (% of control), % at 10 µM; hit rate 2.4% among 5,900; in the data active means binding response below about 16% or above about 210%; inactive means in between
# MEKK2mut-MEK5 = signal of MEK5 binding to mutant human MEKK2, retest; shares compounds with MEKK3 PB1 HTS; bead flow cytometry, Alexa488-MEK5 binding to MEKK2 mutant; percent response, % at 10 µM; hit rate 2% among 5,900; AID 1893; in the data active means percent response mostly above about 71%, no sharp cut-off; inactive means mostly below about 38%;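 further: higher means compound restores mutant binding toward wildtype level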
# MEKK3-MEK5 inh = confirmation of inhibitors of MEK5 binding to human MEKK3; shares compounds with MEKK3 PB1 HTS; bead flow cytometry, Alexa488-MEK5 binding to MEKK3; active compounds read low; binding response (% of control), % at 10 µM; hit rate 1.8% among 5,900; AID 1894;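 active means binding response below 72% of control, or above a set upper limit, though filed actives all read lower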;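 further: 100% = DMSO only wells and 0% = binding blocked by excess unlabeled MEK5; lower values mean stronger disruption of MEK5 binding to MEKK3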
# The depositor's hits bear a star; . = not tested or not shown; [ ] = another dose, or the depositor's remark. Sampled rows, rich in hits. Any-hit rate of the full collection: about 2.5%.
SMILES,Efflux pump inh,ABCG2 inh,MEKK2mut PB1 HTS,ABCB1 inh,MEKK2 WT-MEK5,MEKK3 PB1 HTS,MEKK2wt confirm,MEKK2mut-MEK5,MEKK3-MEK5 inh
O=C1NC(c2ccc(Cl)cc2)=COc2ccccc21,0.0,4.1,6.0,0.5,126.0,143.0*,101.0,2.0,101.0
CCOC(=O)c1c(CSC(=N)N)n(-c2ccc(C)cc2)c2cc(Br)c(OC(C)=O)cc12,0.1,36.6,70.0*,5.7,232.0*,102.0,212.0*,55.0,108.0
Cc1ccc(S(=O)(=O)N2CC=C(c3ccc(F)cc3)CC2)cc1,-0.1,-1.3,3.0,-0.4,106.0,140.0*,100.0,1.0,106.0
N=C1/C(=C\c2ccc(SCc3ccccc3)o2)C(=O)N=C2SC(CC(=O)N3CCOCC3)=NN12,-0.2,.,-12.0,.,50.0,48.0*[inhibitor],94.0,-6.0,94.0
O=[N+]([O-])c1ccc(OC(F)F)c(/C=N/n2cnnc2)c1,0.0,.,-22.0,.,62.0,58.0,.,.,.
Cc1ccc(O)c(N=Nc2ccc(S(=O)(=O)N3CCCC3)cc2)c1,-0.1,.,27.0,.,120.0,132.0*,102.0,1.0,101.0
COc1ccc(/C=C/CN2CCCC(CO)(Cc3cccc(Cl)c3)C2)cc1 (stereo not drawn),0.1,1.0,6.0,0.6,159.0*,110.0,113.0,15.0,102.0
CNC(=S)N1CCn2cccc2C1c1cc(OC)c(OC)c(OC)c1 (stereo not drawn),-0.2,2.2,-3.0,1.0,81.0,57.0*[inhibitor],96.0,-3.0,99.0
Cc1cc(N/N=C/c2ccc(Cl)cc2)nc(NCc2ccccc2)n1,0.1,5.2,54.0*,1.5,186.0*,107.0,173.0,51.0,110.0
CS(=O)(=O)N1N=C(c2ccccc2)CC1c1ccc2nccnc2c1 (stereo not drawn),0.1,12.7,-1.0,0.9,103.0,98.0,.,.,.
COc1ccc(Nc2cc(C(=O)NCCCN3CCOCC3)c3ccccc3n2)c(OC)c1,-0.1,31.2,-1.0,1.7,102.0,98.0,.,.,.
C=C(C)Cn1c(SCC)nc2ccccc2c1=O,0.1,2.6,4.0,0.5,106.0,103.0,.,.,.
CCS(=O)(=O)Nc1cccc(C2=NN(S(=O)(=O)CC)C(c3ccccc3)C2)c1 (stereo not drawn),-0.2,8.3,355.0*,0.2,142.0*,92.0,98.0,-11.0,91.0
O=C(c1ccc(Cl)cc1)[C@@H]1[C@@H]2C(=O)N(c3cccc4ccccc34)C(=O)[C@@H]2C2c3ccccc3C=NN21 (stereo partly drawn),0.0,3.0,1.0,1.9,109.0,153.0*,101.0,-8.0,100.0
O=C(Nc1ccncc1)Nc1cccc(C(F)(F)F)c1,0.0,.,-3.0,.,101.0,100.0,.,.,.
CSCCC(NC(=O)c1ccccc1Cl)C(=O)N1CCC1 (stereo not drawn),0.0,.,.,.,.,.,.,.,.
NCCNc1cc(N2CCCC2)ccc1[N+](=O)[O-],-0.1,0.4,-1.0,0.1,105.0,101.0,.,.,.
O=C(NCCNC(=O)c1cc(OCC(F)(F)F)ccc1OCC(F)(F)F)Nc1cccc(C(F)(F)F)c1,0.0,15.3,11.0,-0.7,142.0*,103.0,111.0,4.0,103.0
Cc1nnc(Sc2cc(C(=O)NCCCN(C)Cc3ccccc3)c3ccccc3n2)s1,0.1,13.4,2.0,20.1,120.0,131.0*,116.0,13.0,101.0
Cc1cc(Nc2cccc(Cl)c2)nc(NCc2ccccc2)n1,0.1,3.0,8.0,0.4,119.0,100.0,.,.,.
O=C(Nc1ccc(S(=O)(=O)N2CCCCC2)cc1)c1ccc(CN2CCOCC2)cc1,-0.1,49.7,5.0,3.1,89.0,74.0*[inhibitor],104.0,2.0,107.0

# Assay outcomes deposited in PubChem BioAssay by NMMLSC.
